Reference: PMC5148661 (ACS infectious diseases, 2016)
Where two headings read alike, the source gives them in different places.

What was measured:
[1] = target: CYP2C9 (Homo sapiens, UniProt P11712); test: reversible cytochrome P450 inhibition; assay type: in vitro ADME
Procedure, shortened: (§1)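 Reversible inhibition of human CYP isoforms tested with isoform-specific probe substrates. Time-dependent (mechanism-based) inhibition was also assessed.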

[2] = target: P. cynomolgi DHODH (Plasmodium cynomolgi, UniProt K6UE05); test: DHODH inhibition, DCIP-based assay; assay type: biochemical
P. cynomolgi DHODH, sequence (K6UE05 1-385): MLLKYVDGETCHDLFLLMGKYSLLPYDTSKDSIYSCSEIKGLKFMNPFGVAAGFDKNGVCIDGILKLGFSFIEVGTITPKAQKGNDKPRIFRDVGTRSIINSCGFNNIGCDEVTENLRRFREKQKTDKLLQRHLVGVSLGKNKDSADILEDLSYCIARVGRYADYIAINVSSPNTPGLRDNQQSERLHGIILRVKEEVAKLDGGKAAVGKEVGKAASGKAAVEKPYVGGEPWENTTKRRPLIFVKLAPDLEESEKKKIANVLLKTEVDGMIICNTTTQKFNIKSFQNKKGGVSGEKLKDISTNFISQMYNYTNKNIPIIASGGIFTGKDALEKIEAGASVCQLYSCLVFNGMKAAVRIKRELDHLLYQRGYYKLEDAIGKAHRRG

[3] = system: CYP isoforms (all isoforms tested); test: cytochrome P450 inhibition, other isoforms and time-dependent inhibition; assay type: in vitro ADME
Procedure, shortened: as §1

[4] = system: CYP isoforms; test: as above; assay type: in vitro ADME; details: 20 μM
Procedure, shortened: as §1

[5] = solubility by equilibration in physiologically-relevant media; assay type: physicochemical
[6] = system: P. falciparum 3D7A parasites; test: in vitro kill rate; assay type: cell-based; details: for EC50: Plasmodium falciparum, 3D7, 48 h
[7] = metabolic stability in liver microsomes; assay type: in vitro ADME; details: mouse
[8] = human pharmacokinetic and dose predictions
Procedure, shortened: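 Human PK was predicted by PBPK modelling from human liver microsome clearance. Allometric scaling of unbound clearance after IV dosing in mouse, rat and dog served as a comparison. Half-life was derived from predicted clearance and Vss. A plasma profile was simulated for a single 200 mg oral dose in the fasted state.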

[9] = stability in plasma and blood; assay type: in vitro ADME; details: plasma 37°C over 5 h; blood over 4 h
[10] = target: Human DHODH (Homo sapiens, UniProt Q02127); test: DHODH inhibition, DCIP-based assay; assay type: biochemical
[11] = pharmacokinetics after IV and oral dosing; assay type: in vivo, dogs; details: dog, plasma, 1 mg/kg
Procedure, shortened: (§2)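 Single IV and oral doses were given. Mice and rats received about 2 mg/kg IV and 5–50 mg/kg orally, with blood sampled over 30–48 h from 2 mice per time point or 2 rats. Dogs received 1 mg/kg by each route (n=3). Plasma was separated by centrifugation and assayed by LC/MS, and parameters were derived non-compartmentally.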

[12] = target: Ca_1.2 channel (Homo sapiens, UniProt Q13936); test: Ca_1.2 channel assay; assay type: cell-based
Ca_1.2 channel, sequence (Q13936 whole entry): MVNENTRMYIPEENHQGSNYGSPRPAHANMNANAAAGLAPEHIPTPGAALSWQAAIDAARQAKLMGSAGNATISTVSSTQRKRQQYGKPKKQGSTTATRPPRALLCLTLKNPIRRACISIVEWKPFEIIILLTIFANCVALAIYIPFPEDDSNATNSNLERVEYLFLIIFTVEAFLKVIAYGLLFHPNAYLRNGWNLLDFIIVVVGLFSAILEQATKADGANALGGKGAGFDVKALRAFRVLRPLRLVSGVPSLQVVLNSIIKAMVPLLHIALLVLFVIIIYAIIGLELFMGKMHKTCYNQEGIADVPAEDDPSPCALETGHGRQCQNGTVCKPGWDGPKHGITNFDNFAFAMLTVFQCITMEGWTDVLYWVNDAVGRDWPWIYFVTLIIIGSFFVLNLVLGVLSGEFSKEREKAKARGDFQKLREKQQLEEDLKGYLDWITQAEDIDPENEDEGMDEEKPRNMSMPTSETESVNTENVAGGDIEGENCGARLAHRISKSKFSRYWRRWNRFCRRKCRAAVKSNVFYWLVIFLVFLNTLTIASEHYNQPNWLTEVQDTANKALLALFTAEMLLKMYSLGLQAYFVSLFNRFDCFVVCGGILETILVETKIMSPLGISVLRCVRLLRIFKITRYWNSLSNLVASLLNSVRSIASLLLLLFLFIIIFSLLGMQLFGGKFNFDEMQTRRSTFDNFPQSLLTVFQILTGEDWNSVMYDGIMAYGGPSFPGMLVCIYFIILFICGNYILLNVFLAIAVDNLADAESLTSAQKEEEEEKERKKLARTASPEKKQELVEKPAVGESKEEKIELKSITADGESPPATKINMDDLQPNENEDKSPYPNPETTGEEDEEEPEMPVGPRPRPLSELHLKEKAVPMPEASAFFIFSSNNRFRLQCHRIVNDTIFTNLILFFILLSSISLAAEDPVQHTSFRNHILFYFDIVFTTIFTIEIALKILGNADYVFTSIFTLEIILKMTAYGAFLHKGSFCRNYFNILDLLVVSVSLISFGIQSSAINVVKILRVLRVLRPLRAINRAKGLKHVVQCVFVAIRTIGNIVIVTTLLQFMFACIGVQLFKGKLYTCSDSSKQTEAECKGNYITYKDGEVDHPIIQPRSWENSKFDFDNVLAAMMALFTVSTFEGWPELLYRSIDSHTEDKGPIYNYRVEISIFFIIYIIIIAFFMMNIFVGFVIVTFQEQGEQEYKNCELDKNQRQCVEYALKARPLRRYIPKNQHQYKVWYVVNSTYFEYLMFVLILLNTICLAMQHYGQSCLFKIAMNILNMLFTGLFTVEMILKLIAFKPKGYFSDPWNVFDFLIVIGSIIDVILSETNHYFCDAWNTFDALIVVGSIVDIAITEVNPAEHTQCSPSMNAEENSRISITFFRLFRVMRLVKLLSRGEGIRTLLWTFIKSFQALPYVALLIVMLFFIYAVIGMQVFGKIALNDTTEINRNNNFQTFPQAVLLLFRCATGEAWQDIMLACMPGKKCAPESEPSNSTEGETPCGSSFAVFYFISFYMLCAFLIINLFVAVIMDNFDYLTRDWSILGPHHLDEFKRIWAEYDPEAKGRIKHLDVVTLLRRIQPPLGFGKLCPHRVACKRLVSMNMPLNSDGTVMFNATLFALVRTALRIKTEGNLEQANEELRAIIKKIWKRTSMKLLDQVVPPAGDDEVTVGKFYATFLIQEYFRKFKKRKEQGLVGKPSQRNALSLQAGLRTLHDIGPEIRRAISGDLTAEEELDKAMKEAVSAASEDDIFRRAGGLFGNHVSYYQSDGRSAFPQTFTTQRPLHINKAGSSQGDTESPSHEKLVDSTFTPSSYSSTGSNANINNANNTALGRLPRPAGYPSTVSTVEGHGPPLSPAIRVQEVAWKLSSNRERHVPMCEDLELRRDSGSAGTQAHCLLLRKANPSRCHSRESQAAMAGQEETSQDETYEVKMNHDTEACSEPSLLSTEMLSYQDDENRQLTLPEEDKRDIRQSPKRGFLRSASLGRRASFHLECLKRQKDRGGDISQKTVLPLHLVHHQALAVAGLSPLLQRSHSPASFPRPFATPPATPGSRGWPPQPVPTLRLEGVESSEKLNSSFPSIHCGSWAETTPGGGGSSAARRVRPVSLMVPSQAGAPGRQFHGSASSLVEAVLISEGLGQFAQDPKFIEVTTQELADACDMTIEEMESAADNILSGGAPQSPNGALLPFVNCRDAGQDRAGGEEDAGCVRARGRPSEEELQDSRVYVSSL
Ca_1.2 channel, sequence (Q08289 whole entry, further chain): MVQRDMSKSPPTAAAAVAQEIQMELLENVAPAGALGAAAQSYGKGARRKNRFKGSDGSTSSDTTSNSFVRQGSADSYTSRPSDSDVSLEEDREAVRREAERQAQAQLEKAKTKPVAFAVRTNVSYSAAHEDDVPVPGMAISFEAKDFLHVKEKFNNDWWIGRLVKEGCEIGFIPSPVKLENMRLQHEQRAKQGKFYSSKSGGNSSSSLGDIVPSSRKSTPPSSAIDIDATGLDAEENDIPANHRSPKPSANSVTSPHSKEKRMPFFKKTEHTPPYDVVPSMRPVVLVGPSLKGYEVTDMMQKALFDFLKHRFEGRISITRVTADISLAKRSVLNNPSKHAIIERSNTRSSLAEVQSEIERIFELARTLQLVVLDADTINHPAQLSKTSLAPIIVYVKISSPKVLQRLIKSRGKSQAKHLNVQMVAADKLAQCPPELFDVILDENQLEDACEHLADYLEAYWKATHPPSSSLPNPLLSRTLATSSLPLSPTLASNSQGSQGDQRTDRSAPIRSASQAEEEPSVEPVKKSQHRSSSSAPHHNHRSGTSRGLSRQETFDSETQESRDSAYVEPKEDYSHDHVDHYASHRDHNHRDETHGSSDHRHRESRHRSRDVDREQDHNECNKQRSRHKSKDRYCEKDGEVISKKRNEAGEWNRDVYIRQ
Ca_1.2 channel, sequence (P54289 25-956, further chain): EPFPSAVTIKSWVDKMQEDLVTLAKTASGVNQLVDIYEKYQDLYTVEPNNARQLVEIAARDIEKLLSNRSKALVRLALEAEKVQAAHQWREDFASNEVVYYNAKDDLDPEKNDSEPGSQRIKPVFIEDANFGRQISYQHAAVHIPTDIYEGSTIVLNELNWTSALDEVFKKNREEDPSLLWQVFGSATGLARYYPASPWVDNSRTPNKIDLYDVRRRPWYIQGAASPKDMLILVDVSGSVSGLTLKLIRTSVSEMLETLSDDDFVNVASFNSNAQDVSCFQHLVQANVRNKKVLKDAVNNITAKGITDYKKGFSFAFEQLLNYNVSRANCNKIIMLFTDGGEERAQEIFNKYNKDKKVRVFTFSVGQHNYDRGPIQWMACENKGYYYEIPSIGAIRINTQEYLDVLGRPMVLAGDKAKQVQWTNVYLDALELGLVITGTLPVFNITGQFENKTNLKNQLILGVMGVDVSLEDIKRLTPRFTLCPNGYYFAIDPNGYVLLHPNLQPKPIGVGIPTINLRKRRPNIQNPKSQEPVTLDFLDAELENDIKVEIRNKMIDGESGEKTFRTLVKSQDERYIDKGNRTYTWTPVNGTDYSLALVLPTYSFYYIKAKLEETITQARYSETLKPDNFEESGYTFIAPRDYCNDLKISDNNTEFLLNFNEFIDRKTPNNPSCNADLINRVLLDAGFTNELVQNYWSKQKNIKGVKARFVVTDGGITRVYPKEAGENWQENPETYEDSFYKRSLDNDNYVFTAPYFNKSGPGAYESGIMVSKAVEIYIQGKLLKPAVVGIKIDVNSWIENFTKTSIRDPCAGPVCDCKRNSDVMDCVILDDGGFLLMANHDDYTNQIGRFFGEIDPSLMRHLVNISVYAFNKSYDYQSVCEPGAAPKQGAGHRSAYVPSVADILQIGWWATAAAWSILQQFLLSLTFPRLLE
Ca_1.2 channel, sequence (P54289 957-1103, further chain): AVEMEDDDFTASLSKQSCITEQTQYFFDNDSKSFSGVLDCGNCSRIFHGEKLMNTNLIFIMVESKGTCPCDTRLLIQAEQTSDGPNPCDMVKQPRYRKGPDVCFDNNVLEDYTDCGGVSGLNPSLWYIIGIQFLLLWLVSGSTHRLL
Procedure, shortened: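 Channel activity measured by IonWorks automated patch-clamp electrophysiology at a contract lab.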

[13] = pharmacokinetics after IV and oral dosing; assay type: in vivo, mice
Procedure, shortened: as §2

[14] = target: Rabbit DHODH (Oryctolagus cuniculus, UniProt G1SWF3); test: DHODH inhibition, DCIP-based assay; assay type: biochemical
Rabbit DHODH, sequence (G1SWF3 1-395): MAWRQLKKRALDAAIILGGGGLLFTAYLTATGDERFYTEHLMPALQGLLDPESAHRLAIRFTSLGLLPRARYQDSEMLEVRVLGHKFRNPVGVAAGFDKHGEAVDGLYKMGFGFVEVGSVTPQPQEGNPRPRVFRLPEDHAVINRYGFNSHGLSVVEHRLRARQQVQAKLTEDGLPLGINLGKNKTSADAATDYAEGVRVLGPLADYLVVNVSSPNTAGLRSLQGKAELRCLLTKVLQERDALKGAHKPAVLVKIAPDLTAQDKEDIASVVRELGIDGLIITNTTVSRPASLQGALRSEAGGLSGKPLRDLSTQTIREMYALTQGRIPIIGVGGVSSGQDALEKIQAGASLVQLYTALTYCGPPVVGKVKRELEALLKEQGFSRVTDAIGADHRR

SMILES: Cc1cc(Nc2ccc(C(F)(F)F)nc2)n2nc(C(C)(F)F)nc2n1 [DSM421, 2-(1,1-Difluoroethyl)-5-methyl-N-(6-(trifluoromethyl)pyridin-3-yl)-[1,2,4]triazolo[1,5-a]pyrimidin-7-amine]
- inhibition at 20 µM [1]: 22%
- IC50 [2]: 12 nM
- IC50 [3]: > 20000 nM
- inhibition of the other CYP isoforms [4]: no measurable inhibition
- fold more soluble than DSM265 [5]: 6-80 fold
- lag time before killing began ([6]; 10xEC50): 48 h
- EC50 ([6]; read-out: EC50, 48 h growth assay (PRR)): 43 nM
- EC50 ([6]; read-out: unbound EC50): 22 nM
- microsomal CLint at 1 μM [7]: < 7 µL/min/mg
- predicted unbound human clearance ([8]; allometric scaling of mice, rats and dogs IV unbound clearance): 2.2 mL/min/kg
- estimated human half-life ([8]; human): ~ 78 h
- half-life ([8]; human, plasma, estimated human half-life): 78 h
- stability in plasma and blood [9]: stable
- IC50 [10]: > 100000 nM
- half-life [11]: 15 to 18 h
- CLint scaled ([11]; intravenous): 4.5 mL/min/kg
- Vd ([11]; iv): 0.8 L/kg
- clearance ([11]; iv): 0.5 mL/min/kg
- Tmax ([11]; po): 4 h
- bioavailability ([11]; po): ~100%
- activity on Ca_1.2 channel [12]: no activity
- fold increase of plasma AUC ([13]; mice, oral, for a 9-fold increase in dose): 13 fold
- half-life ([13]; mouse, plasma): ~2 h
- Vd ([13]; mouse, plasma, iv, 2 mg/kg): 0.9 L/kg
- clearance ([13]; mouse, plasma, iv, 2 mg/kg): 5.1 mL/min/kg
- Tmax ([13]; mouse, plasma, po): 1 to 2 h
- bioavailability ([13]; mouse, plasma, po): > 100%
- IC50 [14]: > 100000 nM
